# Screens from PubChem BioAssay.
# The list is not random: actives were taken first. Their share in the collection is about 0.79%.
# bIAP activator – bovine intestinal alkaline phosphatase activators, primary screen, biochemical, bovine IAP, CDP-star luminescence. alkaline phosphatase, intestinal [Bos taurus]. purified bovine IAP, 30 min; hits give high values; fold of DMSO-control signal, blank-subtracted. activation factor at 20 µM. actives 0.17% (n = 200,000);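 active = activation factor of 2 or more at 20 µM, a signal rise over negative controls twice the positive control's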
# mIAP activ – activators of mouse IAP, primary screen, biochemical, luminescence, uHTS; activation factor at 10 µM; actives 0.24% (n = 330,000); muIAP, CDP-Star luminescence, 30 min; hits give high values; 1 = vehicle-only enzyme signal, 0 = enzyme-free wells; AID 2805, 2010; intestinal alkaline phosphatase [Mus musculus];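 active = activation factor of at least 2 at 20 µM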
#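 Assay system: mouse IAP enzyme; Reagent: CDP-Star chemiluminescent phosphatase substrate; Compound: DMSO-dissolved test compounds; Incubation: 30 min, room temperature; Technique: luminescence from enzymatic CDP-Star hydrolysis; Controls: DMSO-only wells and no-enzyme negative control.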
# bIAP inhibitor – bovine intestinal alkaline phosphatase inhibitors, primary screen, selectivity assay for TNAP inhibitor project, biochemical, bovine IAP, CDP-star luminescence; alkaline phosphatase, intestinal [Bos taurus]; purified bovine IAP, 30 min; inhibition, % at 20 µM; 190,000 tested, under 10 active;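 active = over 50% inhibition of intestinal alkaline phosphatase at 20 µM in the single-dose screen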
#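 System: purified bovine intestinal alkaline phosphatase (IAP) enzyme; Input: IAP diluted 1/65,000,000 in the well; Measured by: CDP-star luminescence signal; Compound dosing: 20 µM single dose; Incubation: 30 min reaction at room temperature.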
# mIAP block – inhibitors of mouse IAP, primary screen, biochemical, luminescence, uHTS | inhibition, % at 10 µM | actives 0.2% (n = 330,000) | purified mouse IAP, CDP-Star luminescence, 30 min | intestinal alkaline phosphatase [Mus musculus];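 active = inhibition of at least 40% at 10 µM in the primary screen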;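 note: plate controls were DMSO with enzyme for no effect and no enzyme wells for full effect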
# hIAP block – human IAP inhibitors, primary screen, biochemical, luminescence, uHTS | Intestinal-type alkaline phosphatase (Homo sapiens), P09923 | purified IAP, CDP-Star luminescence, 30 min | inhibition, % at 10 µM | actives 0.12% (n = 330,000) | AID 2544, 2010;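 active = inhibition reaching a set limit with compound at 10 µM in the primary screen, cut at about 35% in these data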;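 note: plate controls were DMSO wells with enzyme for no effect and no-enzyme buffer wells for full effect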
# Target sequence (P09923 whole entry, looked up): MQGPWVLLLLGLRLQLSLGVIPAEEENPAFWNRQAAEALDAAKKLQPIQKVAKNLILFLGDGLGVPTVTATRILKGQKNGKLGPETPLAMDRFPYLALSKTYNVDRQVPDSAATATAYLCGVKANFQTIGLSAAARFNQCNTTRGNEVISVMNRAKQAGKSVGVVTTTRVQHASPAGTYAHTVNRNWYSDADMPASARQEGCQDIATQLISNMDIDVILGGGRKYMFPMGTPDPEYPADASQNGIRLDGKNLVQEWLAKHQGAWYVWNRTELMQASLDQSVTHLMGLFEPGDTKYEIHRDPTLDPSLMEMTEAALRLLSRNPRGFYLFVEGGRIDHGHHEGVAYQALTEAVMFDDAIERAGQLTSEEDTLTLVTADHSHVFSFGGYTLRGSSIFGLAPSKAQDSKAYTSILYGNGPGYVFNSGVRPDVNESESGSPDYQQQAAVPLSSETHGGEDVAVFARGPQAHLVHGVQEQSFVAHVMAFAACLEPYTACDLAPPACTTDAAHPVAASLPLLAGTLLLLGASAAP
# hIAP activ – human IAP activators, primary screen, biochemical, luminescence, uHTS; Intestinal-type alkaline phosphatase (Homo sapiens), P09923; purified human IAP, CDP-Star luminescence, 30 min; hits give high values; 1 = vehicle-only enzyme, 0 = enzyme-free background; activation factor at 10 µM; actives 0.16% (n = 330,000); AID 2524, 2010;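 active = activation factor of the enzyme at least 2-fold when tested at 20 µM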
# mIAP inh conf – inhibitors of mouse IAP, confirmation, biochemical, luminescence, single concentration; shares compounds with mIAP block; purified mouse IAP, CDP-Star luminescence, 30 min; inhibition, % at 10 µM; actives 4.7% (n = 11,000); AID 434971, 2010;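 active = inhibition of at least 40% at 10 µM in either of the two replicates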;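 note: plate controls were DMSO wells with enzyme for no effect and buffer wells lacking enzyme for full effect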
# An asterisk follows results filed as active; / = no result given.
SMILES,bIAP activator,mIAP activ,bIAP inhibitor,mIAP block,hIAP block,hIAP activ,mIAP inh conf
S=c1[nH]nc(-c2cc(-c3ccco3)[nH]n2)n1-c1ccccc1Cl,1.3,0.43,-29,57*,-27,1.3,74*
O=C(Cc1c(C(=O)O)[nH]c2ccccc12)NCCN1CCN(c2ccccc2F)CC1,0.9,0.98,8,2,-4,1,/
CCOc1cc(/C=N/Nc2nc(-c3cccs3)c(NC(C)=O)s2)ccc1O,/,0.59,/,41*,14,0.86,44*
Cc1ccc(NC(=O)CCNS(=O)(=O)c2ccc3[nH]c(=O)oc3c2)cc1F,/,0.58,/,42*,8,0.92,51*
Oc1ccc(-c2cn3c(n2)SCC3)cc1O,0.7,0.39,27,61*,6,0.94,92*
COc1ccc(S(=O)(=O)/N=C2/NC(=O)/C(=C\c3ccco3)S2)cc1,1.4,0.42,-41,58*,2,0.98,64*
Cc1cc(C)cc(NC2=NC3(CCCCC3)N=C(N)N2)c1,3.7*,3*,-269,-199,1,0.99,-222
O=C(N/N=C/c1ccc(OC(=O)c2ccccc2Cl)cc1)c1cc(O)cc(O)c1,/,0.53,/,47*,-4,1,61*
COc1ccccc1NS(=O)(=O)c1cccc(NC(=O)Nc2ccc(Cl)cc2)c1,1,2.1*,3,-113,-4,1,-92
C[C@H](CO)N1C[C@H](C)[C@H](CN(C)Cc2ccc(Oc3ccccc3)cc2)Oc2ccc(NC(=O)Nc3cccc4ccccc34)cc2CC1=O,/,2.8*,/,-176,0,1,-103
COc1ccc(S(=O)(=O)N(C)C[C@H]2Oc3ccc(NC(=O)NC4CCCCC4)cc3C(=O)N([C@H](C)CO)C[C@@H]2C)cc1,/,4.7*,/,-373,6,0.94,-174
O=C(CSc1nc2ccccc2o1)N/N=C/c1ccc(O)c(O)c1,/,0.33,/,67*,26,0.74,74*
Cn1nc(OC(=O)Nc2ccccc2)cc1C(F)(F)F,0.9,1.1,9,-14,-34,1.3,/
O=[N+]([O-])c1ccccc1NC(=S)N/N=C/c1ccc(O)c(O)c1,0.8,0.25,18,75*,13,0.87,72*
COc1ccc(/C=C(\C#N)C(=O)Nc2cccc3ncccc23)cc1OC,/,1.1,/,-14,-15,1.2,/
Cc1cc(C)cc(NC(=O)Nc2ccccc2N2CCCCC2)c1,/,3.3*,/,-227,-12,1.1,-112
O=C(NCCO)Nc1ccc2nc(-c3ccco3)c(-c3ccco3)nc2c1,0.9,0.58,7,42*,-6,1.1,49*
CCc1ccc(N2CSC3=C(C#N)C(c4cccs4)CC(=O)N3C2)cc1 (stereo unspecified),0.7,0.69,25,31,-1,1,/
NS(=O)(=O)c1ccc(CCNC(=O)c2ccc(OCC3CCCO3)cc2)cc1 (stereo unspecified),/,0.98,/,2,2,0.98,/
CC1(C(=O)NNC(=O)c2ccc(=O)oc2)CC1Br (stereo unspecified),/,0.23,/,77*,-2,1,71*
S=c1[nH]nc(-c2cc(-c3ccccc3)n[nH]2)n1/N=C/C=C/c1ccco1,/,0.52,/,48*,-19,1.2,47*
Cc1ccc(NS(=O)(=O)c2ccc(NC(=O)c3cccs3)cc2)c(C)c1,1,0.89,-3,11,5,0.95,/
CC(C)c1c(C(=O)N/N=C/c2cccc(OCc3ccc(F)cc3)c2)nnn1-c1nonc1N,/,0.88,/,12,3,0.97,/
CCCCc1ccc(NC(=O)CSc2nnc(C)c(=O)n2N)cc1,/,0.92,/,8,-1,1,/
O=S(=O)(c1cc(O)ccc1O)c1cccc2c(S(=O)(=O)c3cc(O)ccc3O)cccc12,/,0.35,/,65*,12,0.88,58*
SMILES,bIAP activator,mIAP activ,bIAP inhibitor,mIAP block,hIAP block,hIAP activ,mIAP inh conf
NS(=O)(=O)c1ccc(CNC(=O)/C=C/c2ccco2)cc1,/,0.54,/,46*,2,0.98,50*
CCCCN(C(=O)C(C)Oc1cccc(Cl)c1)c1c(N)n(CCC)c(=O)[nH]c1=O (stereo unspecified),/,0.94,/,6,-2,1,/
CC(C)n1c(NCc2nc3ccccc3n2C)nc2ccccc21,1.7,1.3,-67,-28,6,0.94,/
NC(=O)C1CCN(C(=O)C2CCN(S(=O)(=O)c3ccccc3)CC2)CC1,1,0.89,-1,12,14,0.86,/
CCN(CC)c1ncnc2c1cnn2Cc1ccc(Cl)cc1,1,1.1,3,-9,-16,1.2,/
C/C(Cc1ccccc1)=N\NC(=O)CNC(=O)c1ccc(C(C)(C)C)cc1,1,1,1,-4,7,0.93,/
CCOC(=O)CNC(=O)N1CCCC(N(C)CCc2ccccc2)C1 (stereo unspecified),/,1.1,/,-11,0,1,/
COc1ccc(OC)c(C=NNC(=O)c2ccccc2NS(=O)(=O)c2cccs2)c1,/,0.97,/,3,-3,1,/
Oc1ccc(/C=N/Nc2cc(N3CCOCC3)nc(N3CCOCC3)n2)cc1O,1,0.58,4,42*,-11,1.1,63*
CC(Sc1ncnc2ccccc12)C(=O)Nc1ccc2c(c1)OCCO2 (stereo unspecified),0.8,0.92,18,8,-4,1,/
C[C@@H]1O[C@@H](OC2C(O)C(OCCc3ccc(O)c(O)c3)OC(CO)C2OC(=O)/C=C/c2ccc(O)c(O)c2)[C@H](O)[C@H](O)[C@H]1O (stereo partly specified),/,0.54,/,46*,26,0.74,42*
CC1CCCC(NC(=O)Cn2cc(Br)ccc2=O)C1C (stereo unspecified),/,1.1,/,-7,-12,1.1,/
COC(=O)C(N)Cc1ccc(O)c(O)c1 (stereo unspecified),0.8,0.76,17,24,21,0.79,/
COc1ccccc1NS(=O)(=O)c1cccc(NC(=O)NCCCl)c1,/,1.1,/,-8,-9,1.1,/
O=C(N=Nc1c(O)[nH]c2ccccc12)c1cccc(S(=O)(=O)Nc2ccccc2Cl)c1,1.2,0.88,-23,12,-13,1.1,/
